HCV NS3 hel inh = blocks Hepatitis C virus NS3 helicase unwinding; NS3 helicase DNA unwinding, Cy5 molecular beacon fluorescence; inhibition, % at 10.9 µM; hit rate 0.56% among 290,000; AID 1800;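 active = inhibition above the mean of all tested compounds plus 3 SD, set per campaign, cut at about 35% in these data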
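test system = hepatitis C virus NS3 helicase domain fragment enzyme | reagent = annealed dual-labelled DNA beacon duplex, ATP-started | times = 1 h at 25 °C | detection = Cy5 fluorescence, 0 and 60 min reads | read-out basis = percent inhibition from t60/t0 fluorescence ratio | control set = DMSO and thioflavine S | replication = one well per compound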
EBNA-1 inh = blocks EBNA-1 binding to DNA | EBNA-1 DNA binding, fluorescence polarization | inhibition, % at 14.8 µM | hit rate 0.34% among 300,000 | AID 1950; in the data active = inhibition above about 28%
ZTA DNA inh = counter-screen for EBNA-1 inhibitors: inhibitors of Epstein-Barr virus ZTA. P03206. ZTA-DNA binding, fluorescence polarization. inhibition, % at 11 µM. hit rate 0.15% among 320,000. AID 2234; in the data active = inhibition above about 33%
Target sequence (P03206 whole entry, looked up): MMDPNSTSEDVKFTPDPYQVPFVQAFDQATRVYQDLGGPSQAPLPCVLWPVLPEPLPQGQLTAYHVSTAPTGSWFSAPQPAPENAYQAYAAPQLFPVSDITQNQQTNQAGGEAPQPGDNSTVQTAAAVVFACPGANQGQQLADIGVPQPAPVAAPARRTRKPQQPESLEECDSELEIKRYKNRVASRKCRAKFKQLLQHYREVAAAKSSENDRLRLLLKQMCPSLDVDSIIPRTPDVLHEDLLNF
HCV core dimer = blocks dimerization of HCV core protein; TR-FRET GST/Flag-core106 dimerization, 1536-well; inhibition, % at 5 µM; hit rate 0.33% among 300,000; AID 1899;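 active = inhibition above the mean of all tested compounds plus 3 SD, set per screening campaign, cut at about 45% in these data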
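assay system = GST-tagged and Flag-tagged HCV core protein residues 1-106 | controls = unlabelled core106 and no-GST-core106 wells | incubation = compound-protein-antibody incubation 4 h at 22.5 °C | probe or stimulus = Eu donor and XL665 acceptor anti-tag antibodies | read-out = % inhibition based on acceptor/donor emission ratio | signal = TR-FRET 671 and 617 nm emission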
NS3 hel confirm = HCV NS3 helicase inhibition, confirmation assay; shares compounds with HCV NS3 hel inh; NS3 helicase DNA unwinding, Cy5 molecular beacon fluorescence; inhibition, % at 10.9 µM; hit rate 31% among 1,600; AID 1943;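 active = inhibition above the mean of all tested compounds plus 3 SD, cutoff set per campaign, cut at about 36% in these data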
DNA FID counter = counter-screen for HCV NS3 helicase inhibitors: DNA intercalator displacement | AID 1945 | shares compounds with HCV NS3 hel inh | DNA fluorescent intercalator displacement, fluorescence | hit rate 4% among 1,600 | inhibition, % at 7.9 µM; in the data active = inhibition above about 37%;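 also: higher means more displacement of ethidium bromide from the DNA hairpin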
DNA FID DR = counter-screen for HCV NS3 helicase inhibitors: DNA intercalator displacement dose response; 120 tested, under 10 active; shares compounds with HCV NS3 hel inh; AID 2172; IC50, µM; fluorescent intercalator displacement from DNA, fluorescence; call rule not given here
Hits are given with their value; . = inactive; / = no result given; + = active, no number. This is a sample that favours compounds with a hit; in the whole collection about 1.2% have one here.

SMILES | HCV NS3 hel inh | EBNA-1 inh | ZTA DNA inh | HCV core dimer | NS3 hel confirm | DNA FID counter | others
CC1CCc2sc3nc(NCc4ccco4)n4ncnc4c3c2C1 (stereo not drawn) | 39 | . | . | . | . | .
O=[N+]([O-])c1ccc(/C=C/c2ccc3cccc(O)c3n2)cc1 | 50 | . | . | . | . | .
COc1ncnc(-c2ccccc2)c1-c1ccccc1 | / | . | . | . | / | /
COc1ccc(C(C)=O)cc1COC(=O)CCNS(=O)(=O)c1ccc(C)c(C)c1 | / | . | . | . | / | /
Cc1ccc(NC(=O)c2sc3nc4c(c(-c5ccco5)c3c2N)CCC4)cc1 | . | . | . | . | / | /
CC(C)c1ccc(C(CC(=O)c2ccc(Cl)cc2)C(=O)O)cc1 (stereo not drawn) | 37 | . | . | . | 68 | .
O=S(=O)(O)c1cccc2c(N=Nc3ccc(O)c4ncccc34)cccc12 | 84.2 | . | . | . | 77.4 | .
COc1ccc(N=C2NC(=O)/C(=C\C=C\c3ccco3)S2)cc1 | 46 | / | / | / | 36 | . | DNA FID DR=.
CC(N=C1NS(=O)(=O)c2ccccc21)C(=O)OCC(=O)N(C)C1CCS(=O)(=O)C1 (stereo not drawn) | / | / | . | / | / | /
O=C(Nc1ccccn1)c1ccc(S(=O)(=O)N2CCCCCC2)cc1 | / | . | . | . | / | /
Cc1ccc(-n2c(C)cc(-c3csc(N)n3)c2C)cc1 | 83 | . | . | . | . | .
NC(=O)N/N=C/c1ccc(N2CCOCC2)s1 | . | . | . | . | / | /
O=C(C[C@H]1C(=O)N(C2CCCCC2)C[C@@H]1Cc1ccccc1)Nc1ccccc1 | 37 | . | . | . | . | .
NN1C(=O)/C(=C\c2ccco2)SC1=S | 38.5 | . | . | . | . | .
O=C(N/N=C/c1cccc(C(F)(F)F)c1)c1cc2c(s1)-c1ccccc1CC2 | . | . | . | . | / | /
N#CC1=C(N)Oc2c(O)cc3ccccc3c2C1c1ccsc1 (stereo not drawn) | 38.0 | . | . | . | . | .
COc1ccc(CNC(=O)Nc2cc(C)ccc2C)cc1 | . | . | . | . | / | /
Cc1cccc(N=C2NC(=O)S/C2=C\c2ccco2)c1 | 37 | . | . | . | . | .
Cc1ccc(Cl)cc1N1CCN(C(=O)c2ccccc2SCC(=O)N2CCCC2)CC1 | / | / | . | / | / | /
CC1CCC2C(C1)OS(=O)(=O)NC2(C)C (stereo not drawn) | 41 | . | . | . | . | .
CCO[C@H]1OC(C(=O)N2CCCCCCC2)=C[C@@H](C)[C@@H]1CCCO | . | . | . | . | / | /
COC(=O)c1ccc(N2CCN(c3ccccc3)CC2)nc1 | . | . | . | . | / | /
CCN(CC)c1ccc(N=Cc2ccccc2[N+](=O)[O-])cc1 | 41 | 177 | + | . | . | .
CCOc1cc(/C=C2\C(=N)N3N=C(CC)SC3=NC2=O)ccc1OCCOc1ccc(NC(C)=O)cc1 | 53.8 | . | . | . | . | .
COc1ccc(C(=O)N2CCN(c3cccc(Cl)c3)CC2)cc1 | . | . | . | . | / | /
SMILES | HCV NS3 hel inh | EBNA-1 inh | ZTA DNA inh | HCV core dimer | NS3 hel confirm | DNA FID counter | others
O=C(CCc1nc2ccccc2s1)OCc1ccccc1F | . | . | . | . | / | /
COc1ccc(OC)c(-c2c3cc(O)c(=O)cc-3oc3cc(O)c(O)cc23)c1 | 44 | . | . | . | 87 | .
COc1ccccc1NC(=O)c1ccc(S(=O)(=O)N(C)C)cc1 | . | . | . | . | / | /
CSCCC(NC(=O)c1cccc(C)c1)C(=O)Nc1sccc1C(N)=O (stereo not drawn) | 41 | . | . | . | . | .
CC(C)C(NS(=O)(=O)c1ccc2c(c1)C(C)(C)C(=O)N2C)C(=O)NCc1ccccc1Cl (stereo not drawn) | . | . | . | . | / | /
Cc1ccc(-c2nc(=S)c3c(n2Cc2ccco2)CCCC3)cc1 | 40.8 | / | / | / | . | .
CCCC1=NN2C(=N)/C(=C\c3ccc(OCCOc4ccc(NC(C)=O)cc4)c(OC)c3)C(=O)N=C2S1 | . | . | . | . | / | /
NNS(=O)(=O)c1ccc2c(c1)Cc1cc(S(=O)(=O)NN)ccc1-2 | 39 | . | . | . | . | .
Cc1ccc(-c2noc(CCC(=O)NCC3CCCO3)n2)cc1 (stereo not drawn) | . | . | . | . | / | /
COc1ccc(N(CC(=O)Nc2cccc(C)c2)S(=O)(=O)c2ccc(C)cc2)cc1OC | 92 | . | . | . | . | .
CC(C)CNC(=S)N(CCCN(C)C)Cc1cc2cc3c(cc2[nH]c1=O)OCCO3 | . | . | . | . | / | /
CCOC(=O)C1=C(N)N2C(=O)C(C)SC2=C(C(=O)OCC)C1c1ccc(O)cc1 (stereo not drawn) | 39 | . | . | . | . | .
CN(Cc1ccc(F)cc1)C(=O)c1ccc(NC(=O)CC2SC(N3CCCC3)=NC2=O)cc1 (stereo not drawn) | / | . | . | . | / | /
NS(=O)(=O)c1ccc(NC(=O)Cc2cccs2)cc1 | . | / | / | / | / | /
NC(=O)c1sc2nc(-c3ccccc3)ccc2c1N | . | . | . | . | / | /
O=C(c1ccco1)c1cn(CC(=O)N2CCCCCC2)c2ccccc12 | . | . | . | . | / | /
Cc1ccc(C)c2[nH]c(=O)c(C(c3nnnn3Cc3ccco3)N3CCc4ccccc4C3)cc12 (stereo not drawn) | 39.0 | . | . | . | . | .
CCOC(=O)N1CCN(S(=O)(=O)N2CCCC(C(=O)NC(C)c3ccccc3)C2)CC1 (stereo not drawn) | . | . | . | . | / | /
COc1cc(/C=C2\C(=N)N3N=C(C)SC3=NC2=O)cc(OC)c1OCCOc1ccccc1C | 45.5 | . | . | . | . | .
O=C(COC(=O)/C=C/c1ccco1)Nc1ncc(C(F)(F)F)cc1Cl | 55 | . | . | . | . | .
COc1ccc(NC(=O)Nc2ccccc2F)cc1 | . | . | . | . | / | /
Cc1cccc(N=C2NC(=O)/C(=C/C=C/c3ccco3)S2)c1 | 44 | . | . | . | . | .
Cc1ccc(NC(=O)COC(=O)C2CC3C=CC2C3)cc1S(=O)(=O)N1CCCCC1 (stereo not drawn) | 62 | . | . | . | . | .
CCOC(=O)C1=C(N)N2C(=O)C(C)SC2=C(C(=O)OCC)C1c1ccccc1 (stereo not drawn) | . | . | . | . | / | /
CCOc1cc(/C=C2\SC(=Nc3ccc(CC)cc3)NC2=O)ccc1OCC(=O)O | 45.8 | . | . | . | 69.1 | .
Cc1ccccc1N1C(S)=C(C#N)C(=O)NC1c1cccs1 (stereo not drawn) | 67 | . | . | . | . | .
CCn1c(=O)c(CCC(=O)NCC2CCCO2)c(C)c2c(C)nn(-c3ccc(C)cc3)c21 (stereo not drawn) | 37.1 | . | . | . | . | .
COc1ccc(OCCSc2ncc(CO)n2C)cc1 | . | . | . | . | / | /
Cn1cc(Br)c(C(=O)n2cc(Br)cn2)n1 | . | . | . | . | / | /
COc1ccc(CNC(=O)C2CCN(c3nnc(N4CCCC4=O)s3)CC2)cc1 | . | . | . | . | / | /
